Hits are enriched below; roughly 2% of the tested compounds scored in any of these assays.
NTR1 agonist = agonists of human neurotensin receptor NTR1 | P30989 | NTR1-U2OS beta-arrestin-GFP spot imaging, agonist mode | activation, % at 20 µM | hit rate 0.17% among 330,000 | AID 493036;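 active = activation at or above 40% of the spot to cytoplasm intensity ratio, with at least 20 cells analyzed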
PKA-R1A activ = PKA-R1A complex activation | activation, % at 11.4 µM | hit rate 0.083% among 340,000 | P00514+P68181 | PKA-R1A dissociation, Cy5-IP20 fluorescence polarization; scaled: DMSO 0%, 113 µM cGMP 100% | AID 504707;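 active = percent activation above the mean of all tested compounds plus 3 SD, cut at about 19% in these data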;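 also: higher means more PKAc released from R1A so a rise in polarization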
PKA-R2B activ = activators of human PKA-R2B complex | P22694+P31323 | AID 504700 | hit rate 0.079% among 340,000 | PKA-R2B holoenzyme dissociation, Cy5-IP20 fluorescence polarization; R2B truncated from residue 108, S112A mutant; 0% DMSO only, 100% 113 µM cGMP | activation, % at 11.4 µM;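 active = activation above a cutoff set at the mean over all compounds plus 3 SD, cut at about 18% in these data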;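 also: higher means more holoenzyme dissociation and a rise in polarization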
CAL PDZ FP-1 = blocks peptide binding to the human CAL PDZ domain | inhibition, % at 24.9 µM | purified CAL PDZ, TMR-peptide fluorescence polarization, 1 h | Q9HD26 | hit rate 0.92% among 300,000;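 active = mean inhibition of at least 30% with at least half of replicates also reaching 30%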
dFosB activator = activators of mouse delta FosB homodimer | P13346 | purified delta FosB, TAMRA-CDK5 oligo fluorescence polarization; percent of positive-control signal above neutral wells | activation, % at 25 µM | hit rate 0.99% among 340,000 | AID 493131;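 active = mean activation above about 17%, with every replicate also reaching it, limit read from the data, passing the limit was not always enough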
Target sequence (P13346 whole entry, looked up): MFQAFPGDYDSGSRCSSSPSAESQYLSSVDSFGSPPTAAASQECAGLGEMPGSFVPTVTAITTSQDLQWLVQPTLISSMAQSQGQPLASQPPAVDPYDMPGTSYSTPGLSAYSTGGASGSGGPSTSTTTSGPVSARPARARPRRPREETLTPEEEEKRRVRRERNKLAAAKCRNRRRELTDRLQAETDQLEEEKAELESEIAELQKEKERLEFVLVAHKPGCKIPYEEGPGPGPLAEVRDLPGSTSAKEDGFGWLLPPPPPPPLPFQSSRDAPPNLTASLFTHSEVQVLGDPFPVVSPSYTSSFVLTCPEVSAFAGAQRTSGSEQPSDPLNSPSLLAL
CAL PDZ FP-2 = inhibitors of human CAL PDZ peptide binding; hit rate 0.02% among 330,000; AID 504414; Q9HD26; purified CAL PDZ, TMR-peptide fluorescence polarization, 1 h; inhibition, % at 20 µM;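 active = highest replicate inhibition of at least 40%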
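Read-out basis: mP drop reported as inhibition | Assay system: Tagged CAL PDZ protein CerCALP, purified | Benchmarks: Unlabelled peptide for full inhibition, DMSO wells as neutral | Schedule: 1 h incubation at room temperature before polarization reading | Buffer or medium: Sodium phosphate/NaCl buffer pH 7.4 with TCEP, IgG, Thesit | Doses: Single point, 20 µM | Measured by: Fluorescence polarization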
Of the large screens only hits and unclear results are named; the others gave an inactive call.

Cc1ccc(NC(=S)NC2CCN(Cc3ccccc3)CC2)cc1	none
O=c1nc2ccccc2c(NS(=O)(=O)c2ccccc2)n1-c1ccccc1	CAL PDZ FP-1 35.6
CCOC(=O)c1c2c(n(-c3ccc(OC)cc3)c1C)C(=O)C(=O)c1ccccc1-2	none (no result: NTR1 agonist)
Cc1[nH]c2ccccc2c1C(=O)C(=O)NCCOc1ccccc1	CAL PDZ FP-1 46
COc1ccccc1NC(=O)[C@@H]1CCCN1S(=O)(=O)c1ccc(Cl)cc1	none
O=C(COC(=O)c1cc(=O)[nH]c2ccccc12)Nc1cccc(S(=O)(=O)N2CCOCC2)c1	CAL PDZ FP-1 76
NC(N)=NS(=O)(=O)c1ccc(NC(=S)NC(=O)/C=C/c2cccs2)cc1	dFosB activator 62
Cc1cc(Nc2cccc(Cl)c2)c2ccccc2n1	none
CC(C)(C)OC(=O)COc1cc(O)c2c(=O)cc(-c3ccccc3)oc2c1	none
Nc1nc(Nc2ccc(Cl)cc2)nc2ccccc12	none
O=C(Nc1ccc(S(=O)(=O)Nc2ncccn2)cc1)c1ccc(Br)cc1	none (no result: NTR1 agonist, CAL PDZ FP-1, dFosB activator, CAL PDZ FP-2)
S=C(Nc1cc(Cl)cc(Cl)c1)NC1CCN(Cc2ccccc2)CC1	NTR1 agonist 52
CCc1ccc(CN(C)Cc2nc(COc3ccccc3)no2)nc1	CAL PDZ FP-1 49.2
COC(=O)c1c(NC(=O)COC(=O)CNC(=O)c2ccco2)sc(C)c1C	CAL PDZ FP-1 58
COCCN(CCOC)C(=O)CSc1ccc(S(=O)(=O)N2CCN(C)CC2)cn1	none
COc1ccccc1N(CC(=O)N1CCN(c2ccccc2)CC1)S(=O)(=O)c1ccc(C)cc1	CAL PDZ FP-1 66
CCOc1ccc(NC(=O)Cn2c(=O)n(CCCC(=O)NC3CCN(Cc4ccccc4)CC3)c(=O)c3ccccc32)cc1	none
COc1ccc(NC(=O)COc2ccc(Br)cc2)c(OC)c1	none
COc1ccc(NC(=S)NC(NC(=O)/C=C/c2ccccc2)C(Cl)(Cl)Cl)cc1 (centres undefined)	none
CC(C)C1C(C#N)=C(N)Oc2n[nH]c(-c3cccs3)c21 (centres undefined)	CAL PDZ FP-1 54.5
COc1cccc(CNC(=O)COC(=O)c2cc([N+](=O)[O-])ccc2N2CCCC2)c1	none
CCCCC#Cc1ccc(C(=O)NNC(=O)Nc2cc(Cl)cc(Cl)c2)o1	CAL PDZ FP-1 30.2
COc1ccc(NC(=O)NC2(C)CCS(=O)(=O)C2)cc1 (centres undefined)	CAL PDZ FP-1 63
Cc1ccc(C(=O)CSc2nnc(-c3ccccc3N)n2C)cc1	CAL PDZ FP-1 37 (no result: CAL PDZ FP-2)
Cc1ccc(NC(=S)NC2CCN(Cc3ccccc3)CC2)cc1C	CAL PDZ FP-1 47
CCOC(=O)c1ccc(Nc2ccc(-c3ccc(OC)c(OC)c3)nn2)cc1	none (no result: CAL PDZ FP-1)
COc1cc2nc(N(C)C)nc(N)c2cc1OC	none
CCc1ccc(/C=C2/SC(=S)N(CC(=O)Nc3nc4ccccc4s3)C2=O)cc1	dFosB activator 28.5
N#CCc1nn(-c2ccccc2)c2ncnc(N)c12	CAL PDZ FP-1 103.3
O=C(Nc1nccs1)c1ccccc1N=Cc1ccccc1	CAL PDZ FP-1 59
COc1ccc(C(=O)NCc2nnc(SCC(=O)NCc3ccco3)o2)cc1	CAL PDZ FP-1 88
O=C(NNC(=O)c1ccc(Br)s1)c1csc(N2CCOCC2)n1	dFosB activator 61
O=C(OCC(=O)N1CCOCC1)c1cncc(Br)c1	none (no result: NTR1 agonist, CAL PDZ FP-1, dFosB activator, CAL PDZ FP-2)
CC(C)c1cccc(-c2ccc3c(c2)S(=O)(=O)c2cccc(C(=O)NCc4ccccc4Cl)c2C3=O)c1	none
NS(=O)(=O)c1ccc2nc(NC(=O)c3ccc4c(c3)OCCO4)sc2c1	CAL PDZ FP-1 63, dFosB activator inconclusive
COc1ccc(C(=O)COC(=O)/C=C/c2ccco2)cc1F	CAL PDZ FP-1 65
Cc1ccccc1OCC(=O)OCC(=O)Nc1ncc(Cl)c(C)c1Cl	none
CCSc1ccc(-c2nn(-c3ccccc3)cc2/C=C(/C#N)C(=O)NCCCOC)cc1	none (no result: NTR1 agonist)
O=C(/C=C/c1ccccc1)Nc1ccc2c(c1)C(=O)NC2=O	none (no result: CAL PDZ FP-1)
C=CCC(C#Cc1ccccc1)N(C)C (centres undefined)	CAL PDZ FP-1 87
Nc1cc(=O)[nH]c(=O)n1Cc1ccccc1	none
O=S(=O)(Nc1ccc(-n2cnnn2)cc1)c1cccc(Cl)c1	none
CN(C)CC(C)(C)CNS(=O)(=O)c1ccc(OC(F)(F)F)cc1	none
O=c1[nH]cnc2nc(-c3ccccc3)c(-c3ccccc3)nc12	none
O=C(NC(Cc1ccccc1)C(=O)O)c1ccco1 (centres undefined)	CAL PDZ FP-1 32
NS(=O)(=O)c1ccc(NC(=O)c2cccc(Cl)c2)cc1	CAL PDZ FP-1 39
COc1ccc(CN2CCNC(=O)C2CC(=O)NC2CCCCCCC2)cc1OC (centres undefined)	CAL PDZ FP-1 55
Cc1ccc2[nH]c(O)c(N=NC(=O)CCc3ccccc3)c2c1Br	dFosB activator 17 (no result: CAL PDZ FP-1)
Cc1ccc(NC(=O)c2cccs2)cc1NC(=O)c1cccnc1	CAL PDZ FP-1 105
CSc1ccccc1NC(=O)CN(C)CC(=O)Nc1ccc(S(=O)(=O)N2CCCC2)cc1	CAL PDZ FP-1 48
COC(=O)c1sc(-c2ccc(Cl)cc2)cc1NC(=O)COCC(=O)O	CAL PDZ FP-1 47.9
O=C(CSc1nc2ncc(Br)cc2[nH]1)c1ccc([N+](=O)[O-])cc1	none
CCN(CC)S(=O)(=O)c1ccc(O)c(NC(=O)CN2CCc3ccccc3C2)c1	CAL PDZ FP-1 45
Cc1ccc(NC(=O)C2CCN(S(=O)(=O)c3ccc(N4CCCC4=O)cc3)CC2)cc1Cl	none
O=C(COC(=O)/C=C/c1ccc(F)cc1)Nc1ccc2[nH]c(=O)[nH]c2c1	none
O=C(CSc1ccccn1)N1CCCC(Nc2ccccc2)C1 (centres undefined)	none (no result: CAL PDZ FP-1)
COC(=O)c1ccccc1NC(=O)C1CCN(C(=O)c2cc(OC)cc(OC)c2)CC1	CAL PDZ FP-1 115
CC(C)Oc1ccc(C(=O)NN2C(=O)NC3(CCCCC3)C2=O)cc1	none (no result: CAL PDZ FP-1)
Oc1[nH]c2ccccc2c1N=Nc1nncc2ccccc12	CAL PDZ FP-1 52
Cc1c(OC(C)C(=O)NCCN2CCOCC2)ccc2c3c(c(=O)oc12)CCCC3 (centres undefined)	CAL PDZ FP-1 67
O=C(NC1CCN(Cc2ccccc2)C1)c1cc(S(=O)(=O)N2CCOCC2)ccc1Cl (centres undefined)	CAL PDZ FP-1 58.7

Screening data as filed in PubChem BioAssay.
